Measurements published in ChEMBL document CHEMBL4004850, “Rational design of reversible inhibitors for trehalose 6-phosphate phosphatases” (Eur J Med Chem, 2017).

How the values were obtained:
Trehalose-phosphatase [1] = biological target: T1, Trehalose-phosphatase (Brugia malayi, UniProt A8NS89); assay: Competitive inhibition of Brugia malayi T6PP using T6P as substrate by Lineweaver-Burk plot analysis
T1 sequence (A8NS89 whole entry): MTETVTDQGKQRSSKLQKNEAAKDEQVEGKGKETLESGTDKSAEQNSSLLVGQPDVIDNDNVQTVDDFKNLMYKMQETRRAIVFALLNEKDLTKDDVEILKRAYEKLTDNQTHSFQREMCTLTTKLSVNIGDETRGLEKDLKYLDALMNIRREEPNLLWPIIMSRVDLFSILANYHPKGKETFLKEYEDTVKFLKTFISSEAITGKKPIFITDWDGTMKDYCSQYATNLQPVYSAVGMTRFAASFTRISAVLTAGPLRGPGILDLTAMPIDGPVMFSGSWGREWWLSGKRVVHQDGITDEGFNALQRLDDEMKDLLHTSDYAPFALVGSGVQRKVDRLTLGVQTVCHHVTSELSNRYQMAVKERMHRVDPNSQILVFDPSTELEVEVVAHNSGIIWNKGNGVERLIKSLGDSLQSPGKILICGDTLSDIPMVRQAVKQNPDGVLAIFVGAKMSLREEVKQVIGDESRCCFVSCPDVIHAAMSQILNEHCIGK
Summary of the method: (§1)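 Continuous phosphate-release assay (EnzChek, MESG/purine nucleoside phosphorylase) at 25 °C. Initial velocities of T6P hydrolysis by T6PP were taken at varied T6P with inhibitor at 0, Ki and 2×Ki. Km and Vmax come from double-reciprocal plots.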

[2] = Inhibition of Ascaris suum T6PP using T6P as substrate by Lineweaver-Burk plot analysis
[3] = Inhibition of Shigella boydii T6PP using T6P as substrate by Lineweaver-Burk plot analysis; summary of the method: as §1
[4] = Inhibition of Salmonella typhimurium T6PP using T6P as substrate by Lineweaver-Burk plot analysis; set-up: species or system Salmonella enterica subsp. enterica serovar Typhimurium; summary of the method: as §1
Shigella boydii [5] = assay: Inhibition of Shigella boydii T6PP assessed as Vmax for substrate using T6P as substrate by Lineweaver-Burk plot analysis; summary of the method: as §1
Shigella boydii [6] = assay: Inhibition of Shigella boydii T6PP assessed as Km for substrate using T6P as substrate by Lineweaver-Burk plot analysis; summary of the method: as §1
Ascaris suum [7] = assay: Inhibition of Ascaris suum T6PP assessed as Vmax for substrate using T6P as substrate by Lineweaver-Burk plot analysis; summary of the method: as §1
Ascaris suum [8] = assay: Inhibition of Ascaris suum T6PP assessed as Km for substrate using T6P as substrate by Lineweaver-Burk plot analysis; summary of the method: as §1
[9] = test system: Salmonella enterica subsp. enterica serovar Typhimurium; assay: Inhibition of Salmonella typhimurium T6PP assessed as Vmax for substrate using T6P as substrate by Lineweaver-Burk plot analysis; summary of the method: as §1
[10] = test system: Salmonella enterica subsp. enterica serovar Typhimurium; assay: Inhibition of Salmonella typhimurium T6PP assessed as Km for substrate using T6P as substrate by Lineweaver-Burk plot analysis; summary of the method: as §1
Escherichia coli = conditions: 200 uM
[11] = test system: Bacteroides thetaiotaomicron; conditions: 200 uM
[12] = biological target: T2, Trehalose-phosphatase (Brugia malayi) (UniProt A8NS89); assay: Inhibition of Brugia malayi T6PP using T6P as substrate assessed as fraction of enzyme unbound with compound by measuring ratio of initial velocities of T6P substrate hydrolysis in presence and absence of compound at 1 mM […] by BioMol green dye based HTS assay
T2 sequence (whole entry): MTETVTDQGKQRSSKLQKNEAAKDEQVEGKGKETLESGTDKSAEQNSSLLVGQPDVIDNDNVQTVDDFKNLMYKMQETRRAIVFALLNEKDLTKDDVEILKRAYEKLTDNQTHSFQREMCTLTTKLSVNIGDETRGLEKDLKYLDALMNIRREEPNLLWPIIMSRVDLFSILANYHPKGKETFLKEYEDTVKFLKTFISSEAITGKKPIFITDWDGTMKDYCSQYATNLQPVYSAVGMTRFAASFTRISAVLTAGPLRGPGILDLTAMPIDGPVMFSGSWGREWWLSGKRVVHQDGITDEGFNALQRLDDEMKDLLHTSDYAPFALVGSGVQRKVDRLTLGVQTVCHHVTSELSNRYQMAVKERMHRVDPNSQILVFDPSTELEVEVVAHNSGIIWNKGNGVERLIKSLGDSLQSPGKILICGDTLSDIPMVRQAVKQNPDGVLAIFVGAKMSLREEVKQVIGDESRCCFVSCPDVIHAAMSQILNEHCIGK

Ascaris suum [13] = assay: Inhibition of Ascaris suum T6PP using T6P as substrate assessed as fraction of enzyme unbound with compound by measuring ratio of initial velocities of T6P substrate hydrolysis in presence and absence of compound at 1 mM after 5 mins by BioMol green dye based HTS assay
Summary of the method: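 T6P is at half saturation ([T6P] = Km), with and without 1 mM inhibitor, at 25 °C. Released phosphate is detected with dye (30 min incubation) by A625. The reported value is V_I/V, the initial-velocity ratio.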

Shigella boydii [14] = assay: Inhibition of Shigella boydii T6PP using T6P as substrate assessed as fraction of enzyme unbound with compound by measuring ratio of initial velocities of T6P substrate hydrolysis in presence and absence of compound at 1 mM after 5 mins by BioMol green dye based HTS assay
Summary of the method: (§2)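 Freshly purified St-T6PP or Sb-T6PP (5–25 nM) in 50 mM Hepes pH 7.5, 25 mM NaCl, 2 mM MgCl₂, 5% glycerol at 25 °C. T6P at half saturation (Km) for each enzyme. Hydrolysis rate was compared with and without 1 mM inhibitor; phosphate read at 625 nm after 30 min incubation. The ratio VI/V gives the fraction of enzyme not inhibitor-bound.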

[15] = test system: Salmonella enterica subsp. enterica serovar Typhimurium; assay: Inhibition of Salmonella typhimurium T6PP using T6P as substrate assessed as fraction of enzyme unbound with compound by measuring ratio of initial velocities of T6P substrate hydrolysis in presence and absence of compound at 1 mM after 5 mins by BioMol green dye based HTS assay; summary of the method: as §2
Ascaris suum [16] = assay: Activity at Ascaris suum T6PP
[17] = test system: Mycobacterium tuberculosis; assay: Activity at Mycobacterium tuberculosis T6PP
Shigella boydii [18] = assay: Activity at Shigella boydii T6PP
[19] = test system: Salmonella enterica subsp. enterica serovar Typhimurium; assay: Activity at Salmonella typhimurium T6PP
Trehalose-phosphatase [20] = biological target: T1, Trehalose-phosphatase; assay: Reversible competitive inhibition of Brugia malayi T6PP using T6P as substrate by Lineweaver-Burk plot analysis
[21] = substrate: O=P(O)(O)OC[C@H]1O[C@@H](Oc2ccccc2)[C@H](O)[C@@H](O)[C@@H]1O; assay: Activity at Brugia malayi T6PP
[22] = compound: CCCCCCCCc1ccc(O[C@@H]2O[C@H](COS(=O)(=O)O)[C@@H](O)[C@H](O)[C@H]2O)cc1; assay: (§3) Competitive inhibition of Brugia malayi T6PP assessed as Vmax for substrate using T6P as substrate by Lineweaver-Burk plot analysis; summary of the method: as §1
[23] = compound: CCCCCCCCc1ccc(O[C@H]2O[C@H](COS(=O)(=O)O)[C@@H](O)[C@H](O)[C@H]2O)cc1; assay: as §3; summary of the method: as §1
[24] = compound: CCCCCCc1ccc(O[C@H]2O[C@H](COS(=O)(=O)O)[C@@H](O)[C@H](O)[C@H]2O)cc1; assay: as §3; summary of the method: as §1
[25] = compound: O=S(=O)(O)OC[C@H]1O[C@H](OCc2ccccc2)[C@H](O)[C@@H](O)[C@@H]1O; assay: as §3; summary of the method: as §1
[26] = compound: CCCCCCCCc1ccc(O[C@@H]2O[C@H](COS(=O)(=O)O)[C@@H](O)[C@H](O)[C@H]2O)cc1; assay: (§4) Competitive inhibition of Brugia malayi T6PP assessed as Km for substrate using T6P as substrate by Lineweaver-Burk plot analysis; summary of the method: as §1
[27] = compound: CCCCCCCCc1ccc(O[C@H]2O[C@H](COS(=O)(=O)O)[C@@H](O)[C@H](O)[C@H]2O)cc1; assay: as §4; summary of the method: as §1
[28] = compound: CCCCCCc1ccc(O[C@H]2O[C@H](COS(=O)(=O)O)[C@@H](O)[C@H](O)[C@H]2O)cc1; assay: as §4; summary of the method: as §1
[29] = compound: O=S(=O)(O)OC[C@H]1O[C@H](OCc2ccccc2)[C@H](O)[C@@H](O)[C@@H]1O; assay: as §4; summary of the method: as §1
[30] = compound: O=S(=O)(O)OC[C@H]1O[C@@H](Oc2ccccc2)[C@H](O)[C@@H](O)[C@@H]1O; assay: (§5) Reversible competitive inhibition of Brugia malayi T6PP assessed as Vmax for substrate using T6P as substrate by Lineweaver-Burk plot analysis
[31] = compound: O=S(=O)(O)OC[C@H]1O[C@H](Oc2ccccc2)[C@H](O)[C@@H](O)[C@@H]1O; assay: as §5
[32] = compound: O=S(=O)(O)OC[C@H]1O[C@@H](Oc2ccccc2)[C@H](O)[C@@H](O)[C@@H]1O; assay: (§6) Reversible competitive inhibition of Brugia malayi T6PP assessed as Km for substrate using T6P as substrate by Lineweaver-Burk plot analysis
[33] = compound: O=S(=O)(O)OC[C@H]1O[C@H](Oc2ccccc2)[C@H](O)[C@@H](O)[C@@H]1O; assay: as §6
[34] = substrate: CCCCCCCCc1ccc(O[C@H]2O[C@H](COS(=O)(=O)O)[C@@H](O)[C@H](O)[C@H]2O)cc1; conditions: Pseudomonas putida KT2440; 200 uM
[35] = substrate: CCCCCCCCc1ccc(O[C@H]2O[C@H](COS(=O)(=O)O)[C@@H](O)[C@H](O)[C@H]2O)cc1; conditions: Pseudomonas putida KT2440; 200 uM; remark: listed apart in the source

## CCCCCCCCc1ccc(O[C@H]2O[C@H](COS(=O)(=O)O)[C@@H](O)[C@H](O)[C@H]2O)cc1
Trehalose-phosphatase [1]
  Ki: 5.3 µM
[2]
  Ki: 80 to 84 µM
[3]
  Ki: 21 µM
[4]
  Ki: 56 µM
Shigella boydii [5]
  Vmax: 0.897 µM/s
Shigella boydii [6]
  Km: 246 µM
Ascaris suum [7]
  Vmax: 0.48 µM/s
Ascaris suum [8]
  Km: 406 µM
[9]
  Vmax: 0.173 µM/s
[10]
  Km: 387 µM
Escherichia coli
  Vmax: 0.0605 µM/s
[11]
  Vmax: 0.0788 µM/s

## O=P(O)(O)OC[C@H]1O[C@@H](Oc2ccccc2)[C@H](O)[C@@H](O)[C@@H]1O
[12]
  Ratio: 0.79
Ascaris suum [13]
  Ratio: 0.98
Shigella boydii [14]
  Ratio: 0.94
[15]
  Ratio: 0.77
Ascaris suum [16]
  kcat: 0.96 ×10⁻² /s
[17]
  kcat: 0.71 ×10⁻² /s
Shigella boydii [18]
  kcat: 0.71 ×10⁻² /s
[19]
  kcat: 0.41 ×10⁻² /s

## O=S(=O)(O)OC[C@H]1O[C@H](Oc2ccccc2)[C@H](O)[C@@H](O)[C@@H]1O
[12]
  Ratio: 0.42
Ascaris suum [13]
  Ratio: 0.71
Shigella boydii [14]
  Ratio: 0.76
[15]
  Ratio: 0.64
Trehalose-phosphatase [20]
  Ki: 320 µM

B1: Trehalose-phosphatase (Brugia malayi), A8NS89 (protein)
chain: MTETVTDQGKQRSSKLQKNEAAKDEQVEGKGKETLESGTDKSAEQNSSLLVGQPDVIDNDNVQTVDDFKNLMYKMQETRRAIVFALLNEKDLTKDDVEILKRAYEKLTDNQTHSFQREMCTLTTKLSVNIGDETRGLEKDLKYLDALMNIRREEPNLLWPIIMSRVDLFSILANYHPKGKETFLKEYEDTVKFLKTFISSEAITGKKPIFITDWDGTMKDYCSQYATNLQPVYSAVGMTRFAASFTRISAVLTAGPLRGPGILDLTAMPIDGPVMFSGSWGREWWLSGKRVVHQDGITDEGFNALQRLDDEMKDLLHTSDYAPFALVGSGVQRKVDRLTLGVQTVCHHVTSELSNRYQMAVKERMHRVDPNSQILVFDPSTELEVEVVAHNSGIIWNKGNGVERLIKSLGDSLQSPGKILICGDTLSDIPMVRQAVKQNPDGVLAIFVGAKMSLREEVKQVIGDESRCCFVSCPDVIHAAMSQILNEHCIGK
[21]
  kcat: 1.4 ×10⁻² /s
[22]
  Vmax: 0.584 µM/s
[23]
  Vmax: 0.924 µM/s
[24]
  Vmax: 0.375 µM/s
[25]
  Vmax: 0.457 µM/s
[26]
  Km: 156 µM
[27]
  Km: 229 µM
[28]
  Km: 234 µM
[29]
  Km: 127 µM
[30]
  Vmax: 0.57 µM/s
[31]
  Vmax: 0.496 µM/s
[32]
  Km: 126 µM
[33]
  Km: 109 µM

B2: D-glycero-beta-D-manno-heptose-1,7-bisphosphate 7-phosphatase (Pseudomonas putida (strain ATCC 47054 / DSM 6125 / NCIMB 11950 /KT2440)), Q88RS0 (protein)
chain: MKLLILDRDGVINYDSDAYIKTLEEWVPIPGSVDAIAQLSKAGWTVAVATNQSGIARGYYPLATLEAMHARLRALVAEQGGEVGHIVYCPHGPDEGCDCRKPKPGMLRAIAEHYQIGLEGVWFVGDSKGDLEAALAVGAQPVLVKTGKGERTLEKGVPETTLIFDDLAAIARELI
[34]
  Vmax: 0.106 µM/s
[35]
  Vmax: 0.0175 µM/s
